Assay results taken from the EternaBench riboswitch data.

System: MS2 coat protein
Test: apparent Kd, MS2 coat protein; higher = weaker binding; RNA-MaP array; FMN 200 µM where present
Procedure, shortened: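 SNAP-549-labelled MS2 coat protein, doubled from 0.7 or 1.5 nM to 3 µM, was titrated over designs transcribed by stalled E. coli RNA polymerase on Illumina sequencing-chip clusters. Titrations were run without and then with constant ligand in 100 mM Tris-HCl pH 7.5, 80 mM KCl, 4 mM MgCl2, BSA, DTT, yeast tRNA and Tween-20. The apparent Kd is the median of filtered per-cluster fits to green signal normalised to red-channel RNA signal and control-cluster median Fmax.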

[1] = designed as: OFF switch for flavin mononucleotide, no ligand
[2] = ligand present: flavin mononucleotide, designed as: OFF switch for flavin mononucleotide
[3] = designed as: ON switch for flavin mononucleotide, no ligand
[4] = ligand present: flavin mononucleotide, designed as: ON switch for flavin mononucleotide

| Sequence | apparent Kd [1] | apparent Kd [2] | apparent Kd [3] | apparent Kd [4] |
| --- | --- | --- | --- | --- |
| GGAUGACAAAGUCAUCCUAAACGAACAUGAGGAUCACCCAUGUAGGAUAUGCUACUGAAACAGUAGCAGAAGGACAUGUGCCUU | 31.1 nM | 211 nM |  |  |
| GGAUGACAUAGUCAUCCUUAACGAACAUGAGGAUCACCCAUGUAGGAUAUGCUACUCAACGAGUAGCAGAAGGACAUGUGUCUU | 26.5 nM | 142 nM |  |  |
| GGAUGAGAAACUCAUCCAUAACGAACAUGAGGAUCACCCAUGUAGGAUAUGCUACUCAAAGAGUAGCAGAAGGACAUGUGCCUU | 29.8 nM | 259 nM |  |  |
| GGAUGAGCAAUAGGAUAUGCUGGGAUUGAAUGGGUAGAAGGAUUUCUAGUGGGAAAGACAUGAGGAUCACCCAUGUCGCGGCCC |  |  | 23.8 nM | 25.3 nM |
| GGAUGAUUAAUAGGAUAUUAGUUGUAAAAUGUUUAAGAAGGAUUAAUGAUUUAAACGACCAGUUACAUGAGGAUCACCCAUGUU |  |  | 27.9 nM | 21.4 nM |
| GGAUGCAAAGAGAAGGGCUACUGGUUGAAACCUGCGGCCUCUGGAACAUGAGGAUCACCCAUGUAGCAGGAUAUCUUUACGUCA | 173 nM | 39.4 nM |  |  |
| GGAUGUCUGGAGGAUAUACAGACUAUUAGAUCAGUAGAAGGUCAGACAUGAGGAUCACCCAUGUUAGUGUAUCC | 52 nM | 473 nM |  |  |
| GGAUUACAUGAGGAUCACCCAUGUGAGGAUAUCGAUGUCCAGUAAUACGUGCGGGACUCGAGAAGGCACUUGGA | 40.1 nM | 200 nM |  |  |
| GGAUUUCCUGAGGAUAUUGCAUCACCUGAUUUAUAAGAAGGCAGAACAUGAGGAUCACCCAUGUGGGUAUUCGG | 27.6 nM | 37.4 nM |  |  |
| GGCAGCUCGUGAGGAUAUACAACACUGCUUCGGCAGUGUAUUAAGAUCACAUGAGGAUCACCCAUGUAGAAGGCACGAGCUGAU | 13.9 nM | 254 nM |  |  |
| GGCGAACAGGCUAACAUGAGGAUCACCCAUGUGGACUCAUGGUAGGAUAUGCUGUAGAAACUACAGCAGAAGGGCCGGUGAGCC |  |  | 66.1 nM | 294 nM |
| GGCGAACGGGCUUACAUGAGGAUCACCCAUGUAGACUCAUGGUAGGAUAUGCUGUACAAAGUACAGCAGAAGGGCCGGUGAGCU |  |  | 89.1 nM | 43.5 nM |
| GGCGGCGCGGGCCACCGCAGGGCCAGAAGGACAUGAGGAUCACCCAUGUGGCAGAACAGGGCGGUGUAGGAUAUGGCAGGCUCG | 35.5 nM | 76.2 nM |  |  |
| GGCGGGCACACUGGCCGCUGAAGGAGAAGGCAGUGCACAUGAGGAUCACCCAUGUCGCGUGUGCCUGAGGAUAUCCGUAAAACG | 9.38 nM | 71.4 nM |  |  |
| GGCGGUGAUCUAUUAGGACACAUGAGGAUCACCCAUGUGACAGAGGAUAUACGGAACUUUGGAUAGUAGAAGGCUGUCGCAAAA | 315 nM | 119 nM |  |  |
| GGCUCAUUUACAUUAAUGUGCAGACAGGAUAUCCACCGCGGUUCCUACAUGAGGAUCACCCAUGUGGAGAAGGGUCGCUAAUGG | 29.1 nM | 72.2 nM |  |  |
| GGCUUCUUCACAGGAUAUGGUUUUUUAAGUAUACAUGAGGAUCACCCAUGUCCAGAAGGGUGAGGGUCCGGCGUACAGUGUCGG |  |  | 645 nM | 30.4 nM |
| GGGAAGUGCCAGAAGGCUCCCGGAUUCCUAGGGAGAGGAUAUGGCACAUGAGGAUCACCCAUGUGGUAGAUCUGUUUCGAAGUG | 30.4 nM | 16.9 nM |  |  |
| GGGAGACAUGAGGAUCACCCAUGUGAAAACGUGGCAGGAUAUCGAUGGAAACCAUACUGUCGAGAAGGGCCUUGUC |  |  | 56.7 nM | 35.6 nM |
| GGGAUGUGAGGAUAUACAUGAACUAUCCACUGUGCUGGGCCACAUGAGGAUCACCCAUGUAGAAGGUACGCCCA | 66.2 nM | 168 nM |  |  |
| GGGCACAAAGGAUAUACAUGAGGAUCACCCAUGUUCACCACAACAUGUUACUGCCCAAGUAGAAGGUUGGCCCA | 38.7 nM | 288 nM |  |  |

| Sequence | apparent Kd [1] | apparent Kd [2] | apparent Kd [3] | apparent Kd [4] |
| --- | --- | --- | --- | --- |
| GGGCACAUCGGAGGAUAUCAUGUAAAUACAUGAGGAUCACCCAUGUCGAUGGAGACAUCGGAGAUUGAGAAGGCCGAUGUACCG |  |  | 191 nM | 9.02 nM |
| GGGCCCGGAGGAUAUACAUGAGGAUCACCCAUGUAGGGCCCGGGUAUUCCCGGGCCCUGUAGAAGGCCGGGUUU | 14.3 nM | 18.8 nM |  |  |
| GGGCCCGGAGGAUAUACAUGAGGAUCACCCAUGUGCCGGGCCCAACGGGCCCGGCUGUGUAGAAGGCCGGGCCC | 13.3 nM | 12.5 nM |  |  |
| GGGCUCGGUGUGAGGAUAUGCUCGGGUAAAUCUGGGUAGAAGGCACAUGAGGAUCACCCAUGUAAGCUGGGUCU | 33.9 nM | 33.9 nM |  |  |
| GGGUACAUCGGAGGAUAUCAUGUAAAUACAUGAGGAUCACCCAUGUCGAUGGAAACAUCGGAGAUUGAGAAGGCCGAUGUACCG |  |  | 9.76 nM | 5.01 nM |
| GGGUACAUCGGAGGAUAUCAUGUAAAUACAUGAGGAUCACCCAUGUCGAUGGAGACAUCGCAGAUUGAGAAGGCCGAUGUACCG |  |  | 28 nM | 5.26 nM |
| GGGUACAUCGGAGGAUAUCAUGUAAAUACAUGAGGAUCACCCAUGUCGAUGGAGACAUCGGAGAUUGAGAAGGCCGAUGGACCG |  |  | 163 nM | 8.74 nM |
| GGGUACAUCGGAGGAUAUCAUGUAAAUACAUGAGGAUCACCCAUGUCGAUGGAGACAUCGGAGAUUGAGAAGGGCGAUGUACCG |  |  | 647 nM | 75.8 nM |
| GGGUACAUCGGAGGAUAUCAUGUAAAUACAUGAGGAUCACCCAUGUCGAUGGAGACCUCGGAGAUUGAGAAGGCCGAUGUACCG |  |  | 694 nM | 201 nM |
| GGGUACGUCGGAGGAUAUCAUGUAAAUACAUGAGGAUCACCCAUGUCGAUGGAGACAUCGGAGAUUGAGAAGGCCGAUGUACCG |  |  | 192 nM | 8.89 nM |
| GGGUGCAUCGGAGGAUAUCAUGUAAAUACAUGAGGAUCACCCAUGUCGAUGGAGACAUCGGAGAUUGAGAAGGCCGAUGUACCG |  |  | 172 nM | 8.99 nM |
| GGGUGGCGUAGAGGAUAUGUGGUACAUGAGGAUCACCCAUGUGCAUAUGAUGUUCGUGUGUCUUCAUAGAAGGCUACGUCGCUA |  |  | 97 nM | 63 nM |
| GGGUGGCGUAGAGGAUAUGUGGUACAUGAGGAUCACCCAUGUGCAUAUGAUGUUCGUGUUUAUGUAUAGAAGGCUACGUCGCUA |  |  | 12.5 nM | 12.3 nM |
| GGUACCUUCACAGGAUAUGCUAUGGUUUCCGUAGCAGAAGGGUGAUACAUGAGGAUCACCCAUGUGGUGCCAGGGCGUGAGCCC |  |  | 387 nM | 293 nM |
| GGUACCUUUACAGGAUAUGCUAGCCUUUGGUUAGCAGAAGGGUGAUACAUGAGGAUCACCCAUGUGGUGCCAGGGCGUGAGCCC |  |  | 79.2 nM | 447 nM |
| GGUACUCAAAGAGUACCAAUACGAACAUGAGGAUCACCCAUGUAGGAUAUGCUACUAAAAGAGUAGCAGAAGGACAUGUGCCUA | 13.5 nM | 75.4 nM |  |  |
| GGUACUCAAAGAGUACCAAUACGAACAUGAGGAUCACCCAUGUAGGAUAUGCUACUCAAAGAGUAGCAGAAGGACAUGUGCCUA | 19.1 nM | 106 nM |  |  |
| GGUACUCAAAGAGUACCAAUACGAACAUGAGGAUCACCCAUGUAGGAUAUGCUAUCGAAACGAUAGCAGAAGGACAUGUGCCUU | 26.4 nM | 218 nM |  |  |
| GGUAGAGACGUUAACAUGAGGAUCACCCAUGUCGAAGGAGAUGAGGAUAUCGUAUACGAUGUAUAUGAGAAGGCAUGGUCUGCC |  |  | 24.4 nM | 11.7 nM |
| GGUAGAGAGCAGGAUAUCUUGGGUAAGUAUCGUAGAGAAGGGCUCACAUGAGGAUCACCCAUGUGGUCCAAGAU | 15.5 nM | 34.2 nM |  |  |
